Active and inactive are the calls of the source. No cut-off for these calls is given here.
Legend:
Format in all cases: functional, cell-based
LoVo [1] = experiment: Cytotoxicity against human wild type LoVo cells at 100 uM after 24 hrs by MTS assay
Method in brief: (§1)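 LoVo WT human colon adenocarcinoma cells grown in D-MEM F12 with 10% FBS, penicillin/streptomycin, 37 °C, 5% CO2. Seeded 1 × 10^4 cells/well, medium replaced after 1 day with exposure medium containing test agents (0.1–300 µM; DMSO 0.3% or less). After 1–3 day exposure, MTS/PMS added for 2 h at 37 °C; formazan absorbance read at 490 nm. Viability expressed relative to DMSO-only controls.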

LoVo [2] = experiment: Cytotoxicity against human wild type LoVo cells after 24 hrs by MTS assay; method in brief: as §1
LoVo [3] = experiment: Cytotoxicity against human wild type LoVo cells after 48 hrs by MTS assay; method in brief: as §1
LoVo [4] = experiment: Induction of apoptosis in human wild type LoVo cells assessed as increase in hyplodiploid cells after 24 hrs by flow cytometry
Method in brief: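 Apoptosis measured in LoVo WT cells after 24 h exposure as the percentage of hypodiploid cells (loss of fragmented DNA), determined by flow cytometry.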

For CC1(C)CCc2cc(CCO)ccc2O1, which Activity (LoVo [1]) is on record?
Its Activity is “inactive”.

How did the IC50 (LoVo [2]) turn out when CC1(C)CCc2c(ccc3c4c(ccc23)OC(C)(C)CC4)O1 was run?
The IC50 was 258 µM.

What about the IC50 (LoVo [3]) of the same compound?
The IC50 was 395 µM.

And the Activity (LoVo [4])?
The Activity was “inactive”.

Which results are given for CC1(C)CCc2c(ccc3cc(O)ccc23)O1?
IC50 (LoVo [2]): 34.5 µM; IC50 (LoVo [3]): 27.4 µM; Activity (LoVo [4]): Active

With Oc1ccc2cc(O)ccc2c1 as the compound, how does the Activity (LoVo [4]) read?
Its Activity is “inactive”.
